Test results as given in ChEMBL document CHEMBL1139436, “Quantitative structure-activity relationship of sesquiterpene lactones as inhibitors of the transcription factor NF-kappaB” (J Med Chem, 2004).

Columns and labels:
[1] = target: T1, Nuclear factor NF-kappa-B complex (Homo sapiens) (UniProt Q00653+P19838+Q04206); experiment: (§1) Concentration required for complete inhibition of Nuclear factor kappa B DNA binding; assay type: protein-complex assay
Outline: (§2)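 Jurkat T cells (RPMI 1640, 10% FCS, penicillin/streptomycin) pretreated 1 h with sesquiterpene lactone, first at 10, 20, 50, 100 μM, then 1–5 μM or 200–300 μM as needed. Stimulated 1 h with 200 U/mL TNF-α. Total extracts (Totex high-salt buffer) analysed by EMSA with ³²P-labeled NF-κB oligonucleotide, 25 min at room temperature. IC100 is the lowest tested level fully blocking binding; intermediate values assigned the higher level. Each experiment reproduced at least once.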

[2] = target: T1, Nuclear factor NF-kappa-B complex (Homo sapiens); experiment: as §1; assay type: protein-complex assay; parameters: unit not given here; outline: as §2

T1 sequence (P19838 whole entry, looked up): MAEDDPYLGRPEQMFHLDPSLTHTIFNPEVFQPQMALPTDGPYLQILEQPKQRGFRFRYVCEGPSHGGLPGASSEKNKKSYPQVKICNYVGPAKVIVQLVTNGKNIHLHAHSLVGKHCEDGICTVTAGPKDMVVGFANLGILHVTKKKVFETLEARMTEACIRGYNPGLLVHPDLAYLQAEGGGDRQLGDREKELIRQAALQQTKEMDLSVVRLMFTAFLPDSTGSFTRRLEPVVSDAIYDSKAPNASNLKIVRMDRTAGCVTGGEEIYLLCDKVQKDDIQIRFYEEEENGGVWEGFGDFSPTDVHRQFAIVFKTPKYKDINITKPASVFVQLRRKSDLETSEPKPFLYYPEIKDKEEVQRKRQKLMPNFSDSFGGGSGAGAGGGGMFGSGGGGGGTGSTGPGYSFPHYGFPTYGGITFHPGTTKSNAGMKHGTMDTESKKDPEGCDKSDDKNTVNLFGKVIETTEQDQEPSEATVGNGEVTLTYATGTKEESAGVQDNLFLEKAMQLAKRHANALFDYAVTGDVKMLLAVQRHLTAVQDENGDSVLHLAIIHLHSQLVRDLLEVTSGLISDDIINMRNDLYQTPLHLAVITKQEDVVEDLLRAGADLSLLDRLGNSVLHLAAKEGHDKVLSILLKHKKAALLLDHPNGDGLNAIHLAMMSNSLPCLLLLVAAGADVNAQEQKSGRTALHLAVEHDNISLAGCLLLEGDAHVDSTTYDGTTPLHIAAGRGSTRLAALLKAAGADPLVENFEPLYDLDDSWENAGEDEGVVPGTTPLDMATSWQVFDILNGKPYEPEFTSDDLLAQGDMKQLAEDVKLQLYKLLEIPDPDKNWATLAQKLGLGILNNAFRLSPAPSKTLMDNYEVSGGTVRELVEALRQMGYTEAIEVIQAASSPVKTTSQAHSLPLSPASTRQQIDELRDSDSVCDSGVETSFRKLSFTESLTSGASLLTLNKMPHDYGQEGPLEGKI
T1 sequence (Q00653 whole entry, looked up): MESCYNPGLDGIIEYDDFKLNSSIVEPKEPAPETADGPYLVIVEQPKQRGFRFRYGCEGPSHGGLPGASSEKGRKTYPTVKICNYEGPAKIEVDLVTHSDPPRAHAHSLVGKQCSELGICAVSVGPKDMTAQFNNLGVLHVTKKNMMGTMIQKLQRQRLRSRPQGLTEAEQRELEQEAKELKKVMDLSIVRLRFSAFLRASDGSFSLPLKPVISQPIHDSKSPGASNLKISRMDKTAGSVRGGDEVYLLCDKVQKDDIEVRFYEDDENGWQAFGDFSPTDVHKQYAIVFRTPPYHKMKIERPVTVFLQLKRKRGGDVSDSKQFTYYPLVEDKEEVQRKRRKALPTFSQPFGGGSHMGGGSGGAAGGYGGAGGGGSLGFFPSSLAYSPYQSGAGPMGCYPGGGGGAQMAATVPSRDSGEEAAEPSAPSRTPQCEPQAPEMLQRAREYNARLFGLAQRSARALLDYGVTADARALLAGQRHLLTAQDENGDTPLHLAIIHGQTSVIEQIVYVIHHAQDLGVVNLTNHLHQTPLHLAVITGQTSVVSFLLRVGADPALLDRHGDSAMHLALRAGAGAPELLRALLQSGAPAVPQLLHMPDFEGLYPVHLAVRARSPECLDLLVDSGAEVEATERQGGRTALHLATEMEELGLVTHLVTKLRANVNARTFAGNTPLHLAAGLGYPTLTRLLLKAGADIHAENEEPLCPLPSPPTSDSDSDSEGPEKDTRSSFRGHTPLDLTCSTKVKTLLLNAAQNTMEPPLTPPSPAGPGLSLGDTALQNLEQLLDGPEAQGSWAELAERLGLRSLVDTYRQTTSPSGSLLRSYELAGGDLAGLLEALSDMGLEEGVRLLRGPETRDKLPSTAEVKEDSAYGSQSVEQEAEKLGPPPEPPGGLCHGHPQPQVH
T1 sequence (Q04206 whole entry, looked up): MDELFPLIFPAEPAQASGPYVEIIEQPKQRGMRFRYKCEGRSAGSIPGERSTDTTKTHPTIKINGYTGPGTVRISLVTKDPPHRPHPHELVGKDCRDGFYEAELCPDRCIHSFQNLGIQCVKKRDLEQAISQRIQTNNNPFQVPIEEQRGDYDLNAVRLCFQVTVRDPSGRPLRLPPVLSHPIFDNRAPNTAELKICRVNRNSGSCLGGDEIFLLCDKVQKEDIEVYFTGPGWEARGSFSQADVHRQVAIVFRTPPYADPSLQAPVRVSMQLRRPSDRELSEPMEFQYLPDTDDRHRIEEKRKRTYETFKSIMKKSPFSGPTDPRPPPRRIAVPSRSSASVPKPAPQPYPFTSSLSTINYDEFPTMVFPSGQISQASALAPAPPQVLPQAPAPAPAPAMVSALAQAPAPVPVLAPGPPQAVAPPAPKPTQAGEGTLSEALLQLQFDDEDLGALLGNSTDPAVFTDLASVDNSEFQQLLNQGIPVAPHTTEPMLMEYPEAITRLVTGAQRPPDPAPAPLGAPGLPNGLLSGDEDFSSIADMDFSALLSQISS

C=C(CO)C(=O)OC/C1=C/C[C@@H]2C(=C)C(=O)O[C@H]2C/C(CO)=C\CC1
IC100 [1]: 20 µM | pIC100 [2]: -1.3

C=C1C(=O)O[C@@H]2/C=C(/COC(=O)CC(C)C)CC/C=C(/CO)C(=O)C[C@@H]12 (stereo in doubt; 3)
IC100 [1]: 12.5 µM | pIC100 [2]: -1.09

C=C1C(=O)O[C@@H]2[C@H]3C(C)=C(Cl)C(=O)C3=C(C)CC[C@@H]12
IC100 [1]: 20 µM | pIC100 [2]: -1.3

C=C1C(=O)OC2/C=C(/C)CC/C=C(/C)[C@@H](OC(C)=O)C[C@@H]12 (some centres not stated)
IC100 [1]: 200 µM | pIC100 [2]: -2.3

C=C1C(=O)O[C@H]2C/C(CO)=C\CC/C(COC(=O)C(C)C)=C\C[C@H]12
IC100 [1]: 50 µM | pIC100 [2]: -1.69

C=C1C(=O)O[C@H]2[C@H]1CCC(C)=C1C(=O)[C@H]3O[C@@]3(C)[C@@H]12
IC100 [1]: 5 µM | pIC100 [2]: -0.69

C=C(C)C(=O)O[C@@H]1C[C@]2(C)CC[C@@](OC)(O2)/C(C)=C\[C@H]2OC(=O)C(=C)[C@@H]21
IC100 [1]: 200 µM | pIC100 [2]: -2.3

C=C1C(=O)O[C@H]2C/C(CO)=C\CC/C(COC(=O)C3(C)CO3)=C\C[C@H]12 (some centres not stated)
IC100 [1]: 50 µM | pIC100 [2]: -1.69

C=C1C(=O)O[C@@H]2/C=C(/COC(=O)CC(C)C)C[C@H](OC(C)=O)/C=C(/CO)C(=O)C[C@@H]12
IC100 [1]: 12.5 µM | pIC100 [2]: -1.09

C=C1C(=O)O[C@@H]2/C=C(/C)CC/C=C(/C)C[C@@H](OC(=O)C=C(CO)CO)[C@@H]12
IC100 [1]: 20 µM | pIC100 [2]: -1

C=C1C(=O)O[C@@H]2C[C@H](C)C3=C(C[C@H]12)[C@@H](C)CC3=O
IC100 [1]: 20 µM | pIC100 [2]: -1.3

C=C1[C@@H]2[C@H]3OC(=O)C(=C)[C@@H]3CC[C@](C)(O)[C@@H]2C[C@@H]1O
IC100 [1]: 200 µM | pIC100 [2]: -2.3

C=C(C)C(=O)O[C@H]1/C(C=O)=C\CC/C(C)=C\[C@H]2OC(=O)C(=C)[C@@H]2[C@@H]1O
IC100 [1]: 5 µM | pIC100 [2]: -0.69

C=C1C(=O)O[C@H]2C/C(CO)=C\CC/C(COC(=O)C(C)(C)O)=C\C[C@H]12
IC100 [1]: 50 µM | pIC100 [2]: -1.69

C=C(C)C(=O)O[C@H]1[C@H]2C(=C)C(=O)O[C@@H]2/C=C(/COC(C)=O)CC/C=C(/C=O)[C@@H]1O
IC100 [1]: 5 µM | pIC100 [2]: -0.69

C=C(CO)C(=O)OC/C1=C/C[C@@H]2C(=C)C(=O)O[C@H]2C/C(COC(C)=O)=C\CC1
IC100 [1]: 50 µM | pIC100 [2]: -1.69

C=C1C(=O)O[C@@H]2[C@H]3C(C)=CC[C@H]3[C@](C)(O)C[C@H](OC(C)=O)[C@@H]12
IC100 [1]: 20 µM | pIC100 [2]: -1.3

C=C(C)C(=O)O[C@@H]1/C=C(/C=O)[C@H](OC)CCC(=C)[C@H](O)[C@H]2OC(=O)C(=C)[C@@H]21
IC100 [1]: 10 µM | pIC100 [2]: -1

C=C(C)C(=O)O[C@@H]1C[C@](C)(O)[C@@H]2C(=O)C=C(C)[C@@H]2[C@H]2OC(=O)C(=C)[C@@H]21
IC100 [1]: 50 µM | pIC100 [2]: -1.69

C=C(C)C(=O)O[C@H]1C[C@@]2(C)OC(=CC2=O)/C(CO)=C\[C@H]2OC(=O)C(=C)[C@H]12
IC100 [1]: 20 µM | pIC100 [2]: -1.3

C=C1C(=O)O[C@H]2[C@H]1[C@@H](OC(=O)/C(C)=C/C)C/C(C)=C/C(=O)/C=C(/C)[C@@H]2O
IC100 [1]: 10 µM | pIC100 [2]: -1

C=C1C(=O)O[C@H]2C[C@H](C)C3=C(C[C@H]12)[C@@H](C)CC3=O
IC100 [1]: 20 µM | pIC100 [2]: -1.3

C=C(C)C(=O)O[C@@H]1CC(C)=C2C(=O)C=C(C)[C@@H]2[C@H]2OC(=O)C(=C)[C@@H]21
IC100 [1]: 10 µM | pIC100 [2]: -1

C=C1C(=O)O[C@@H]2[C@H]3C(C)=CC(=O)C3=C(C)C[C@@H](OC(=O)[C@]3(C)O[C@@H]3C)[C@@H]12
IC100 [1]: 20 µM | pIC100 [2]: -1.3

C=C1C(=O)O[C@H]2C3=C(C(=O)C[C@@H]3C)[C@@H](C)CC[C@@H]12
IC100 [1]: 20 µM | pIC100 [2]: -1.3

C=C1C(=O)O[C@@H]2/C=C(/COC(=O)C(C)C)CC/C=C(/CO)C(=O)C[C@@H]12
IC100 [1]: 12.5 µM | pIC100 [2]: -1.09

C=C(C)C(=O)O[C@@H]1/C=C(\C=O)CCC[C@@]2(CO2)[C@H](O)[C@H]2OC(=O)C(=C)[C@@H]21
IC100 [1]: 5 µM | pIC100 [2]: -1

C=C1C(=O)O[C@@H]2C[C@H](C)C3=CC(=O)[C@H](C)[C@@H]3C[C@H]12
IC100 [1]: 50 µM | pIC100 [2]: -1.69

C=C1C(=O)O[C@@H]2[C@H]3C(C)=CC[C@H]3[C@](C)(O)C[C@H](O)[C@@H]12
IC100 [1]: 100 µM | pIC100 [2]: -2

C=C(C)C(=O)O[C@H]1C/C(C)=C\[C@@]2(OC)C=C(C)[C@H](O2)[C@H]2OC(=O)C(=C)[C@@H]21
IC100 [1]: 10 µM | pIC100 [2]: -1

C=C(C)C(=O)O[C@H]1[C@H]2C(=C)C(=O)O[C@@H]2[C@@H](O)C(=C)CC/C=C(/C=O)[C@@H]1OC
IC100 [1]: 50 µM | pIC100 [2]: -1.3
